Measurements as given in ChEMBL document CHEMBL4261495, “Antitrypanosomal and antileishmanial activity of prenyl-1,2,3-triazoles” (Medchemcomm, 2017).

Tests used:
Vero = assay: Cytotoxicity against African green monkey Vero cells at 20 uM after 2 days by neutral red uptake assay; format: cell-based; conditions: chlorocebus sabaeus, 48 h
Trypanosoma cruzi = assay: Antitrypanosomal activity against Trypanosoma cruzi strain CL Brener epimastigotes measured after 72 hrs by Neubauer chamber based cell counting method; format: functional, organism-based
Procedure, shortened: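 CL-Brener epimastigotes were grown in BHT medium at 28 °C and seeded at 3-4 × 10^6 parasites/mL. Compound was added in DMSO (1% final) at 5-100 µg/mL, with benznidazole as positive control. After 72 h, parasites were counted in a Neubauer chamber and inhibition was taken relative to untreated growth. IC50 came from the inhibition-concentration plot. Triplicates were run; values average three independent experiments.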

[1] = Octanol/water partition coefficient, log P of the compound; format: physicochemical
Leishmania donovani = assay: Antileishmanial activity against Leishmania donovani S1 promastigotes after 72 hrs by alamar blue assay; format: functional, organism-based; conditions: S1, 72 h
Procedure, shortened: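 Leishmania donovani strain S1 promastigotes at 2×10^6 cells/mL were exposed to final concentrations of 40, 8 and 1.6 µg/mL. Plates were incubated 72 h at 26 °C, and growth was read by Alamar blue. Pentamidine and amphotericin B served as standards.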

[2] = biological target: Sterol 14-alpha demethylase (Trypanosoma cruzi (strain CL Brener)) (UniProt Q7Z1V1); assay: Inhibition of Trypanosoma cruzi CYP51 assessed as residual enzyme activity at 100 uM using [3H]-MDL as substrate pretreated for 10 mins followed by NADPH addition by RP-HPLC analysis relative to control
Sterol 14-alpha demethylase (Trypanosoma cruzi (strain CL Brener)), sequence (Q7Z1V1 whole entry, looked up): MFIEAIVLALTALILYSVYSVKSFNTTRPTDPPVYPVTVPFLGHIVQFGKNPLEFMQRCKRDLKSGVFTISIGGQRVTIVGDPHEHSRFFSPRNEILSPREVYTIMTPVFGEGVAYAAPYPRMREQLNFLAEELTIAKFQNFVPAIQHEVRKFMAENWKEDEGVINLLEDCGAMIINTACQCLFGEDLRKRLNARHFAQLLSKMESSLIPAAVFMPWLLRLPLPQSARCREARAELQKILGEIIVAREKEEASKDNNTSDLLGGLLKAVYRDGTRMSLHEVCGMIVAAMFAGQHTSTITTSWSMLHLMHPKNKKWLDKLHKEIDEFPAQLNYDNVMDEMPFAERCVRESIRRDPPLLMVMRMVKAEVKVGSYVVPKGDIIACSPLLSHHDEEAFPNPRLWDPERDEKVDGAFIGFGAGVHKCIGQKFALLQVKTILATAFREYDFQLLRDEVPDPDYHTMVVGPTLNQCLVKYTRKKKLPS
Procedure, shortened: (§1)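 TcCYP51 was reconstituted with T. brucei CPR and DLPC (1:2:50 molar), preincubated 10 min at room temperature. The reaction held 1 µM enzyme and 50 µM [3H]-labelled/unlabelled 24-methylenedihydrolanosterol in 20 mM MOPS pH 7.4, 50 mM KCl, 5 mM MgCl2, 10% glycerol, isocitrate dehydrogenase and 25 mM isocitrate. Inhibitor (1-100 µM) was preincubated 5 min at 37 °C, then 5 µM NADPH started the reaction. Products were detected by radioactivity.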

[3] = biological target: Sterol 14-alpha demethylase (Trypanosoma cruzi (strain CL Brener), UniProt Q7Z1V1); assay: Binding affinity to Trypanosoma cruzi CYP51 by spectrophotometric method
Sterol 14-alpha demethylase, sequence (Q7Z1V1 whole entry): as the sequence (Q7Z1V1 whole entry, looked up) above
Procedure, shortened: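 Spectral titration used 2 µM TcCYP51 in buffer A at 24 °C, scanned over 350-500 nm in tandem cuvettes. Ligand was added stepwise from 1 or 10 mM DMSO stocks until the spectral response peaked, with DMSO added to the reference cuvette. Apparent Kd came from fitting absorbance change against free ligand concentration to a rectangular hyperbola.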

[4] = biological target: Sterol 14-alpha demethylase (Trypanosoma cruzi (strain CL Brener)) (UniProt Q7Z1V1); assay: Inhibition of Trypanosoma cruzi CYP51 assessed as residual enzyme activity at 100 uM using [3H]-MDL as substrate pretreated for 5 mins followed by NADPH addition by RP-HPLC analysis relative to control; procedure, shortened: as §1

| IC50 (Trypanosoma cruzi) [µM] | logP [1] | Activity [2] [%] | Kd [3] [µM] | Activity [4] [%] | SMILES | Activity (Vero) | IC50 (Leishmania donovani) [µM] |
| --- | --- | --- | --- | --- | --- | --- | --- |
| > 100 | 8.76 | – | – | – | CCCCCCCCc1cn(C/C=C(\C)CC/C=C(\C)CCC=C(C)C)nn1 | Non-Toxic | 36 |
| 31 | 4.5 | – | – | – | CCCc1cn(C/C=C(\C)CCC=C(C)C)nn1 | Non-Toxic | 72 |
| 39 | 4.91 | – | – | – | CC(C)=CCC/C(C)=C/Cn1cc(-c2ccccc2)nn1 | Non-Toxic | 49 |
| 18 | 7.5 | 39 | 7.6 | 7 | CCCCCc1cn(C/C=C(/C)CC/C=C(\C)CCC=C(C)C)nn1 | Non-Toxic | 11 |
| 34 | 6.92 | – | – | – | CCCCCCCCc1cn(C/C=C(/C)CCC=C(C)C)nn1 | Non-Toxic | 16 |
| 34 | 6.95 | – | – | – | CC(C)=CCC/C(C)=C/CC/C(C)=C/Cn1cc(-c2ccccc2)nn1 | Non-Toxic | 48 |
| 36 | 5.45 | – | – | – | CCCCCc1cn(C/C=C(/C)CCC=C(C)C)nn1 | Non-Toxic | 40 |
| 27 | 6.92 | – | – | – | CCCCCCCCc1cn(C/C=C(\C)CCC=C(C)C)nn1 | Non-Toxic | 57 |
| 32 | 6.95 | – | – | – | CC(C)=CCC/C(C)=C/CC/C(C)=C\Cn1cc(-c2ccccc2)nn1 | Non-Toxic | 49 |
| 18 | 6.5 | 56 | – | 27 | CCCc1cn(C/C=C(\C)CC/C=C(\C)CCC=C(C)C)nn1 | Non-Toxic | 51 |
| > 100 | 2.47 | – | – | – | CCCc1cn(CC=C(C)C)nn1 | Non-Toxic | > 100 |
| 87 | 3.2 | – | – | – | COC(=O)c1cn(C/C=C(/C)CCC=C(C)C)nn1 | Non-Toxic | > 100 |
| 17 | 6.5 | 49 | – | 14 | CCCc1cn(C/C=C(/C)CC/C=C(\C)CCC=C(C)C)nn1 | Non-Toxic | 33 |
| > 100 | 3.46 | – | – | – | CCCCCc1cn(CC=C(C)C)nn1 | Non-Toxic | > 100 |
| 9 | 5.25 | 63 | – | 35 | COC(=O)c1cn(C/C=C(\C)CC/C=C(\C)CCC=C(C)C)nn1 | Non-Toxic | 31 |
| > 100 | 8.76 | – | – | – | CCCCCCCCc1cn(C/C=C(/C)CC/C=C(\C)CCC=C(C)C)nn1 | Non-Toxic | 52 |
| 27 | 4.92 | – | – | – | CCCCCCCCc1cn(CC=C(C)C)nn1 | Non-Toxic | > 100 |
| 15 | 5.25 | 59 | – | 26 | COC(=O)c1cn(C/C=C(/C)CC/C=C(\C)CCC=C(C)C)nn1 | Non-Toxic | 11 |
| 29 | 7.5 | 33 | – | 9 | CCCCCc1cn(C/C=C(\C)CC/C=C(\C)CCC=C(C)C)nn1 | Non-Toxic | 44 |
| – | 0.78 | – | – | – | O=C(Cn1ccnc1[N+](=O)[O-])NCc1ccccc1 [BENZNIDAZOLE] | – | – |
| – | 1.49 | – | – | – | N=C(N)c1ccc(OCCCCCOc2ccc(C(=N)N)cc2)cc1 [PENTAMIDINE] | – | – |
| 87 | 3.2 | – | – | – | COC(=O)c1cn(C/C=C(\C)CCC=C(C)C)nn1 | Non-Toxic | > 100 |
| > 100 | 2.82 | – | – | – | CC(C)=CCn1cc(-c2ccccc2)nn1 | Non-Toxic | > 100 |
| > 100 | 1.3 | – | – | – | COC(=O)c1cn(CC=C(C)C)nn1 | Non-Toxic | > 100 |
| 51 | 5.45 | – | – | – | CCCCCc1cn(C/C=C(\C)CCC=C(C)C)nn1 | Non-Toxic | 94 |
| 44 | 4.05 | – | – | – | CCCc1cn(C/C=C(/C)CCC=C(C)C)nn1 | Non-Toxic | 44 |
| 39 | 4.91 | – | – | – | CC(C)=CCC/C(C)=C\Cn1cc(-c2ccccc2)nn1 | Non-Toxic | 49 |
